High-throughput results as filed in PubChem BioAssay.
Compounds with a hit are over-represented: about 2.2% of the library has one in this group of screens.
Dyrk1A ADPGlo = inhibitors of rat Dyrk1A kinase. Q63470. ADP-Glo luminescence, NFATc1 peptide. inhibition, % at 12.5 µM. 310,000 compounds, 0.43% hits. AID 504441; in the data active means inhibition above about 50%;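 further: plate controls were vehicle with enzyme for no effect and no enzyme for full effect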
dFosB act-1 = activators of mouse delta FosB homodimer. 340,000 compounds, 0.99% hits. purified delta FosB, TAMRA-CDK5 oligo fluorescence polarization; percent of positive-control signal above neutral wells. activation, % at 25 µM. P13346. AID 493131;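 active means mean activation above about 17%, with every replicate also reaching it, limit read from the data, passing the limit was not always enough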
Rtt109 HAT inh = inhibitors of Candida albicans Rtt109/Vps75 histone acetyltransferase; Q5AAJ8; 330,000 compounds, 0.16% hits; purified Rtt109/Vps75, ThioGlo CoA-SH fluorescence, 4 h; inhibition, % at 34.9 µM; AID 540336;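 active means inhibition of at least 50% in every replicate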
Target sequence (Q5AAJ8 whole entry, looked up): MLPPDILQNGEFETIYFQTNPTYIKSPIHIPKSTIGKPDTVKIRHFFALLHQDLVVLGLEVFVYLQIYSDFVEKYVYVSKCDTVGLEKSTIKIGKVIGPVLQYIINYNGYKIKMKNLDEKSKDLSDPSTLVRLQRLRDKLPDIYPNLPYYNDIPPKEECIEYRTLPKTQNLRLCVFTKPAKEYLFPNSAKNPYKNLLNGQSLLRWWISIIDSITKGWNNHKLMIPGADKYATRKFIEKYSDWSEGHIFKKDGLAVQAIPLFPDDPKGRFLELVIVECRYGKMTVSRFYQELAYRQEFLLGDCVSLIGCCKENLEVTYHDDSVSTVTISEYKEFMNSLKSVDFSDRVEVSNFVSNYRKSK
CDK5 p35 inh = CDK5/p35 (human) kinase inhibition; Q00535+Q15078; inhibition, % at 10 µM; 330,000 compounds, 0.01% hits; Recombinant CDK5/p35, ADP-Glo luminescence, 60 min; AID 488839;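 active means highest replicate inhibition of at least 50% and at least 75% of replicates reaching 50%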;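 further: plate controls were DMSO neutral control for no effect and GW8510 at 10 µM for full effect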
CAL PDZ FP-1 = blocks peptide binding to human CAL PDZ domain; inhibition, % at 20 µM; 330,000 compounds, 0.02% hits; purified CAL PDZ, TMR-peptide fluorescence polarization, 1 h;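 active means highest replicate inhibition of at least 40%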;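 further: plate controls were DMSO neutral control wells for no effect and unlabeled competitor peptide control wells for full effect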
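material = purified tagged CAL PDZ domain construct (CerCALP) | compound dosing = 20 µM, one dose | times = 1 h at RT | measured by = fluorescence polarization from S- and P-plane intensities, G-factor corrected | read-out = inhibition from polarization loss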
CAL PDZ FP-2 = blocks peptide binding to the human CAL PDZ domain; Q9HD26; purified CAL PDZ, TMR-peptide fluorescence polarization, 1 h; inhibition, % at 24.9 µM; 300,000 compounds, 0.92% hits;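 active means mean inhibition of at least 30% with at least half of replicates also reaching 30%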;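 further: 0% = DMSO neutral control and 100% = excess unlabeled competitor peptide PRC23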
dFosB act-2 = activators of mouse delta FosB homodimer DNA binding; 2,400 tested, under 10 active; purified delta FosB, TAMRA-CDK5 oligo fluorescence polarization; normalised: neutral wells 0, positive control 100; shares compounds with dFosB act-1; activation, % at 24.9 µM; AID 588690;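 active means highest replicate activation at or above 34% and every replicate reaching that threshold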;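 further: higher polarization means more probe DNA bound by delta FosB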
* marks the source's active call; other numbers are inactive results; . = not tested or not shown; ! = not active in a repeat.

SMILES	Dyrk1A ADPGlo	dFosB act-1	Rtt109 HAT inh	CDK5 p35 inh	CAL PDZ FP-1	CAL PDZ FP-2	dFosB act-2
O=C(CSc1ccc(-c2cccnc2)nn1)Nc1ccccc1F	2	-12	8	-1	1	-1	.
CCc1nnc(NC(=O)CCC2CCCCC2)s1	2	-4	-6	1	0	-1	.
CC(=O)Nc1ccc(S(=O)(=O)NCCSCc2ccco2)cc1	-1	-1	-7	2	-1	-7	.
O=C(COc1ccc(Cl)cc1Cl)Nc1ccc(-c2ccc(N3CCOCC3)nn2)cc1	-7	42*	-2	0	-2	-1	0
CCOc1cccc2sc(N(CCCN(C)C)C(=O)c3ccc(S(=O)(=O)N(C)Cc4ccccc4)cc3)nc12	2	24*	5	0	-5	-1	1
O=C(CNC(=O)c1n[nH]c2ccccc12)Nc1ccc(F)c(F)c1F	.	23*	-9	0	0	-3	3
CC(=O)Nc1ccc(C(=O)Nc2cccc(-c3cnc4ccccc4n3)c2)cc1	-3	24*	-6	1	0	5	3
O=C(c1ccc(Cl)cc1)c1cnc(Nc2ccccc2Cl)s1	-1	53*	-14	-2	0	-4	6
CC/C(=C(\c1ccccc1)c1ccc(OCCN(C)C)cc1)c1ccccc1	7	24*!	34	1	-1	-6	-1
CC(C)CN(C(=O)COC(=O)c1ccc(Br)cc1)c1c(N)n(Cc2ccccc2)c(=O)[nH]c1=O	12	51*	6	2	-3	-4	-1
Cc1ccc(-c2c(C(=O)N/N=C/c3ccc4c(c3)OCO4)nnn2-c2nonc2N)cc1	.	45*	0	.	-2	1	0
COc1cccc(C(=O)Nc2nnc(SCC(=O)Nc3ccc(NC(C)=O)cc3)s2)c1	-3	3	0	-1	-2	-4	.
COc1ccc(-c2nnn(CC(=O)NCc3cccs3)n2)cc1OC	-3	30*	-12	0	-1	2	-2
COc1cc(C2C(C#N)=C(N)Oc3cc(C)n(CCc4ccccc4)c(=O)c32)cc2c1OCO2 (stereo not given)	7	68*	-6	0	.	-8	0
Cc1ccc2occ(/C=N/NC(=O)c3ccc(O)cc3)c(=O)c2c1	3	52*	3	-1	-7	-3	2
O=C(Nc1ncn[nH]1)c1cc(S(=O)(=O)Nc2cccc(C(F)(F)F)c2)ccc1Cl	.	58*	-7	0	0	1	1
C=CCc1c(C)c(C#N)c2nc3ccccc3n2c1NCCN(C)C	1	15	-47	3	-1	-2	.
O=C(NCc1ccccc1Cl)c1ccc(NC2=NC3CS(=O)(=O)CC3S2)cc1 (stereo not given)	1	29*	11	0	0	.	4
CC(=O)c1nn(-c2cccc(Br)c2)cc1C(=O)c1ccccc1	-2	1	30	-1	-3	-2	.
CC1CCN(C(=O)CSc2ccc(-c3cccc([N+](=O)[O-])c3)nn2)CC1	-1	-1	-9	1	0	4	.
Cc1ccc(-c2cc(C(=O)Nc3ccc(S(=O)(=O)N4CC(C)OC(C)C4)cc3)[nH]n2)c(O)c1 (stereo not given)	1	42*	-10	-1	-4	-2	7
O=C(Nc1ccccc1-c1nc2ccccc2s1)c1cccnc1Cl	3	-13	-4	-1	0	-3	.
O=C(Nc1ccccc1N1CCCCC1)c1cc(S(=O)(=O)N2CCOCC2)ccc1Cl	6	-7	3	-1	-3	-5	.
O=C(N/N=C/c1ccc(OC(=O)c2cccs2)cc1)c1cccc(F)c1	-3	61*	-1	-4	0	.	0
Cc1cc(C)c(NC(=O)CSCc2c(C)noc2C)c(Cl)c1	-5	-8	-8	0	-1	-1	.
SMILES	Dyrk1A ADPGlo	dFosB act-1	Rtt109 HAT inh	CDK5 p35 inh	CAL PDZ FP-1	CAL PDZ FP-2	dFosB act-2
Cc1ccccc1-n1ncc2c1CC(C)(C)CC2NC(=O)C1CCC1 (stereo not given)	8	-6	-4	1	-3	-3	.
O=C(Nc1ccc(F)c(Cl)c1)Nc1ccc(Cl)cn1	2	39*	-1	0	-1	4	2
CCCN1CCN(CCCNC(=S)Nc2ccc3nc(N4CCN(CC)CC4)cc(C)c3c2)CC1	-9	8	1	-1	1	8	.
C[C@@H](C(=O)NCCc1ccccc1)N1C(=O)N2CCc3c([nH]c4ccccc34)[C@@]2(C)C1=O	2	-9	9	2	1	1	.
Cc1ccc(NC(=O)Cn2nnc(C(=O)Nc3ccc(C)c(C)c3)c2N)cc1	0	120*	7	0	-4	-2	-6
C/C(=N\Nc1cc(C)nc(NCc2ccccc2)n1)c1ccc([N+](=O)[O-])cc1	1	30*	-4	0	2	1	1
O=C(CN1C(=O)NC2(CCCCCC2)C1=O)N1CCN(c2ccc(F)cc2)CC1	-3	-5	-3	2	0	-2	.
N#Cc1ccc(-c2cccnc2)nc1SCc1ccc(Cl)c(Cl)c1	-5	9	.	2	-3	-3	.
O=C(Nc1cccc(O)c1)c1cc(-c2ccc3c(c2)OCO3)on1	-1	33*	-5	2	-3	60*	0
CCN(CC)c1ccc(NC(=O)CSc2nc3ccccc3c(=O)n2-c2cc(S(=O)(=O)N(C)C)ccc2C)cc1	-2	-3	2	1	-1	-4	.
CCOC(=O)C1=C(C)N(CCCC(=O)O)C(=O)NC1c1ccc(Cl)cc1 (stereo not given)	-1	-1	-5	-1	0	2	.
C=CCn1c(=O)c2ccc(C(=O)NCc3ccccc3)cc2n(Cc2cccc(Cl)c2)c1=O	-1	42*	4	-1	-1	.	0
Cc1nc(NC(=O)CN2CCC(O)(c3ccc(F)cc3)CC2)sc1C	-2	-10	-8	-3	-1	-10	.
Cc1ccc(NC2=C(Cl)C(=O)OC2NC(=O)c2ccccc2)cc1 (stereo not given)	0	-2	-2	-1	0	.	.
O=C(COC(=O)c1cc(Br)ccc1O)Nc1ccc2c(c1)OCO2	.	43*	6	1	0	-2	-2
CCC(CC)C(=O)Nc1cccc(S(=O)(=O)c2cccc(NC(=O)C(CC)CC)c2)c1	-6	17*	4	0	0	4	3
